In PMC9830076 (International Journal of Nanomedicine, 2023):
Where a name gives a salt, the structure may show the parent alone.

What was measured:
[1] = low solubility and high permeability; cited from earlier work
[2] = tested on: Caco-2 cells; assay: Endocytosis and intracellular trafficking mechanism with pathway inhibitors; type: cell-based; details: for effect of intracellular transport inhibitor on the content of intracellular 6-MP: 200 μM 6-MPNs, 2 h; for effect of endocytosis inhibitor on the internalization of 6-MPNs: 100 μM 6-MPNs, 0.5 h, intracellular 6-MP by HPLC
Method in brief: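 Caco-2 cells in 12-well plates at 1×10^5 cells/mL, grown to 90% confluency, preincubated 0.5 h with inhibitors, PBS-washed ×3. Endocytosis inhibitors (MβCD, genistein, EIPA, Cyt D, CPZ, dynasore) co-incubated with 100 μM test nanoparticles or crystals, 37°C, 0.5 h. Trafficking inhibitors (BFA, monensin, Baf-A1, nocodazole) with 200 μM, 37°C, 2 h. Inhibitor levels as in preincubation; intracellular 6-MP by HPLC.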

[3] = target: T1, MRP4 transporter (Homo sapiens, UniProt O15439); assay: Effect of MRP4 transporter; type: cell-based; details: Caco-2 cells, indomethacin 30 μM, 100 μM 6-MPNs or 6-MPCs, 2 h
T1 sequence (O15439 1-1325): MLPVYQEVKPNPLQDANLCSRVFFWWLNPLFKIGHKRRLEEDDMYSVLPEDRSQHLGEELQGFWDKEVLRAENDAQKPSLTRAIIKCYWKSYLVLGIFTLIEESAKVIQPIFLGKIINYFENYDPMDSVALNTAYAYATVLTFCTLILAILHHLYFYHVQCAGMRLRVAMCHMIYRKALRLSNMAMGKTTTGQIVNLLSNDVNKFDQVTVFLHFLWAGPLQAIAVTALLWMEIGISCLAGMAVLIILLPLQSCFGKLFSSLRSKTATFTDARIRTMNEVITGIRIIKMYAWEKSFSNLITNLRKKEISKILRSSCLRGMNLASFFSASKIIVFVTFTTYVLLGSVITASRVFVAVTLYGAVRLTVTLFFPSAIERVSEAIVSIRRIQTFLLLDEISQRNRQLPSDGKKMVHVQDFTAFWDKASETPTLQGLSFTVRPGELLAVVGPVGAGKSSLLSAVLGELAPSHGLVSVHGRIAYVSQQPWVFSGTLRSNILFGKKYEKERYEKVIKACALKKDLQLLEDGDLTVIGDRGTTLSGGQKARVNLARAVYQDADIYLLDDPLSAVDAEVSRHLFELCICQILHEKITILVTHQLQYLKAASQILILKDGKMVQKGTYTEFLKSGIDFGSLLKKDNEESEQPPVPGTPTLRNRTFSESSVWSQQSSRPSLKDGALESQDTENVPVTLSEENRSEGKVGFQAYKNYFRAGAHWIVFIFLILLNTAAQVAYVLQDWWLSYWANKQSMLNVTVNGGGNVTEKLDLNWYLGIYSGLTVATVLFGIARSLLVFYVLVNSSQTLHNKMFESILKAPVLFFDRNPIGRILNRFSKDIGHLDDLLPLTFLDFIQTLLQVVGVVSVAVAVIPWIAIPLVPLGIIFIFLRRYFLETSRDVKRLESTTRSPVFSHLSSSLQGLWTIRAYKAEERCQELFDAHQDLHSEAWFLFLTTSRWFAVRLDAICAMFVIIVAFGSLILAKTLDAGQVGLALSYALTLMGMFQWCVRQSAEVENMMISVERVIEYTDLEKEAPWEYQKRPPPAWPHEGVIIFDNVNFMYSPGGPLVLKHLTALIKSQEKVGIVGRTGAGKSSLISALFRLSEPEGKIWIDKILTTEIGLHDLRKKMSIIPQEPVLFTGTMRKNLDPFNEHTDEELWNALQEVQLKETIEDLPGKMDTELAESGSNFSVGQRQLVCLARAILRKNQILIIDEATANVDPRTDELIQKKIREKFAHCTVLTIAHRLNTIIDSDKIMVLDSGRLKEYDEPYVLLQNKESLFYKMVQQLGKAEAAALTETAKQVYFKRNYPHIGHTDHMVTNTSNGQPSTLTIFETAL
Method in brief: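 Caco-2 cells grown in 6-well plates to 90% confluency, preincubated 0.5 h at 37°C with 30 μM indomethacin (MRP4 inhibitor), PBS-washed ×3, then exposed 2 h to 100 μM test nanoparticles or crystals plus 30 μM indomethacin; controls without indomethacin. Cells PBS-washed and RIPA/1% PMSF-lysed; 6-MP in lysate by HPLC, total protein by BCA.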

Row | Molecule | effect of intracellular transport inhibitor on the content of intracellular 6-MP [2] | effect of endocytosis inhibitor on the internalization of 6-MPNs [2] | also measured
1 | Sc1ncnc2nc[nH]c12 [6-MP, 6-Mercaptopurine] |  |  | biopharmaceutic classification system (BCS) class [1]: class II
2 | CO/C1=C\C(C)=C\[C@@H](C)[C@@H](O)[C@@H](C)C/C(C)=C/C=C/[C@H](OC)[C@@H]([C@@H](C)[C@@H](O)[C@H](C)[C@@]2(O)C[C@@H](O)[C@H](C)[C@@H](C(C)C)O2)OC1=O [Bafilomycin A1] | significantly enhanced |  | 
3 | C[C@H]1CCC/C=C/[C@@H]2C[C@H](O)C[C@H]2[C@H](O)/C=C/C(=O)O1 [Brefeldin A] | significantly enhanced |  | 
4 | CN(C)CCCN1c2ccccc2Sc2ccc(Cl)cc21 [CPZ, chlorpromazine hydrochloride] |  | less influence | 
5 | C=C1[C@@H](C)[C@H]2[C@H](Cc3ccccc3)NC(=O)[C@]23[C@H](OC(C)=O)/C=C/[C@@](C)(O)C(=O)[C@@H](C)C/C=C/[C@H]3[C@@H]1O [Cyt D, cytochalasin D] |  | less influence | 
6 | O=C(N/N=C/c1ccc(O)c(O)c1)c1cc2ccccc2cc1O [Dynasore, dynasore] |  | obviously reduced | 
7 | CCN(c1nc(N)c(C(=O)NC(=N)N)nc1Cl)C(C)C [EIPA, ethyl-isopropyl-amiloride] |  | obviously reduced | 
8 | O=c1c(-c2ccc(O)cc2)coc2cc(O)cc(O)c12 [Genistein, genistein] |  | less influence | 
9 | CC[C@@]1([C@@H]2O[C@@H]([C@H]3O[C@@](O)(CO)[C@H](C)C[C@@H]3C)C[C@@H]2C)CC[C@H]([C@]2(C)CC[C@]3(C[C@H](O)[C@@H](C)[C@@H]([C@@H](C)[C@@H](OC)[C@H](C)C(=O)O)O3)O2)O1 [Monensin] | significantly enhanced |  | 
10 | COC(=O)Nc1nc2ccc(C(=O)c3cccs3)cc2[nH]1 [Nocodazole, nocodazole] | significantly enhanced |  | 
11 | COc1ccc2c(c1)c(CC(=O)O)c(C)n2C(=O)c1ccc(Cl)cc1 [indomethacin] |  |  | effect on intracellular accumulation of 6-MP [3]: increased
12 | Methyl-beta-cyclodextrin [MβCD] |  | obviously reduced | 
